How the values were obtained:
[1] = test system: 9L; test: Drug uptake per 10^6 cells in rat 9L cells after 30 mins assessed as uptake inhibition in presence of N-methyl-alpha-aminoisobutyric acid relative to control; assay type: ADME, cell-based; set-up: scale not given: the % may be the effect or the level left; details: 0.5 h
In short: (§1)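 Cultured rat 9L gliosarcoma cells incubated 30 min with 131I-labelled tracer, with or without A-type inhibitor N-MeAIB or L-type inhibitor BCH. Uptake expressed as percent of initial dose per 1 × 10^6 cells, normalized for dose and cell number. Inhibition compared to control by one-way ANOVA; SD shown.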

[2] = test system: Kidney; test: Biodistribution in 9L cells bearing Fischer 344 rat kidney at 15 to 30 uCi, iv after 30 mins; assay type: ADME, organism-based; details: in vivo, 0.5 h
In short: (§2)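 Male Fischer 344 rats (125–175 g) bearing intracranial 9L gliosarcoma implants; radioiodinated tracer (123I for S, 131I for R) purified in saline, given intravenously. Tissues harvested at 30, 60 or 120 min, radioactivity expressed as %ID/g (thyroid per organ). Groups: S study 5 rats per time; R study 5 at 30 min, 4 at 60 and 120 min.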

[3] = test system: Thyroid gland; test: Biodistribution in 9L cells bearing Fischer 344 rat thyroid at 15 to 30 uCi, iv after 60 mins; assay type: ADME, organism-based; details: in vivo, 1 h; in short: as §2
[4] = test system: Muscle tissue; test: Biodistribution in 9L cells bearing Fischer 344 rat muscle at 15 to 30 uCi, iv after 30 mins; assay type: ADME, organism-based; details: in vivo, 0.5 h; in short: as §2
[5] = test system: Liver; test: Biodistribution in 9L cells bearing Fischer 344 rat liver at 15 to 30 uCi, iv after 60 mins; assay type: ADME, organism-based; details: in vivo, 1 h; in short: as §2
[6] = test system: Kidney; test: Biodistribution in 9L cells bearing Fischer 344 rat kidney at 15 to 30 uCi, iv after 120 mins; assay type: ADME, organism-based; details: in vivo, 2 h; in short: as §2
[7] = test system: Heart; test: Biodistribution in 9L cells bearing Fischer 344 rat heart at 15 to 30 uCi, iv after 60 mins; assay type: ADME, organism-based; details: in vivo, 1 h; in short: as §2
[8] = test system: Brain; test: Biodistribution in 9L cells bearing Fischer 344 rat brain at 15 to 30 uCi, iv after 120 mins; assay type: ADME, organism-based; details: in vivo, 2 h; in short: as §2
[9] = test system: Rattus norvegicus; test: Biodistribution in 9L cells bearing Fischer 344 rat tumor at 15 to 30 uCi, iv after 60 mins; assay type: ADME, organism-based, Neoplasm; details: in vivo, 1 h; in short: as §2
[10] = test system: Thyroid gland; test: Biodistribution in 9L cells bearing Fischer 344 rat thyroid at 15 to 30 uCi, iv after 30 mins; assay type: ADME, organism-based; details: in vivo, 0.5 h; in short: as §2
[11] = test system: Rattus norvegicus; test: Biodistribution in 9L cells bearing Fischer 344 rat tumor at 15 to 30 uCi, iv after 120 mins; assay type: ADME, organism-based, Neoplasm; details: in vivo, 2 h; in short: as §2
[12] = test system: Muscle tissue; test: Biodistribution in 9L cells bearing Fischer 344 rat muscle at 15 to 30 uCi, iv after 120 mins; assay type: ADME, organism-based; details: in vivo, 2 h; in short: as §2
[13] = test system: Nucleic Acid; test: Ratio of drug level in tumor to brain in 9L cells bearing Fischer 344 rat at 15 to 30 uCi, iv after 30 mins; assay type: ADME, organism-based; details: in vivo, 0.5 h
In short: (§3)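 Intracranial 9L gliosarcoma in male Fischer 344 rats (125–175 g). The 123I-labelled (S) or 131I-labelled (R) tracer was given iv in saline. Tumor and normal brain %ID/g were measured at 30, 60 or 120 min, and the ratio was taken from these. Groups were 5 per time for S, and 5/4/4 for R.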

[14] = test system: Lung; test: Biodistribution in 9L cells bearing Fischer 344 rat lung at 15 to 30 uCi, iv after 30 mins; assay type: ADME, organism-based; details: in vivo, 0.5 h; in short: as §2
[15] = test system: Bone; test: Biodistribution in 9L cells bearing Fischer 344 rat bone at 15 to 30 uCi, iv after 60 mins; assay type: ADME, organism-based, Bone element; details: in vivo, 1 h; in short: as §2
[16] = test system: Thyroid gland; test: Biodistribution in 9L cells bearing Fischer 344 rat thyroid at 15 to 30 uCi, iv after 120 mins; assay type: ADME, organism-based; details: in vivo, 2 h; in short: as §2
[17] = test system: Kidney; test: Biodistribution in 9L cells bearing Fischer 344 rat kidney at 15 to 30 uCi, iv after 60 mins; assay type: ADME, organism-based; details: in vivo, 1 h; in short: as §2
[18] = test system: 9L; test: Drug uptake per 10^6 cells in rat 9L cells after 30 mins; assay type: ADME, cell-based; details: 0.5 h; in short: as §1
[19] = test system: Blood; test: Biodistribution in 9L cells bearing Fischer 344 rat blood at 15 to 30 uCi, iv after 60 mins; assay type: ADME, organism-based; details: in vivo, 1 h; in short: as §2
[20] = test system: Spleen; test: Biodistribution in 9L cells bearing Fischer 344 rat spleen at 15 to 30 uCi, iv after 60 mins; assay type: ADME, organism-based; details: in vivo, 1 h; in short: as §2
[21] = test system: Lung; test: Biodistribution in 9L cells bearing Fischer 344 rat lung at 15 to 30 uCi, iv after 60 mins; assay type: ADME, organism-based; details: in vivo, 1 h; in short: as §2
[22] = test system: Brain; test: Biodistribution in 9L cells bearing Fischer 344 rat brain at 15 to 30 uCi, iv after 30 mins; assay type: ADME, organism-based; details: in vivo, 0.5 h; in short: as §2
[23] = test system: Bone; test: Biodistribution in 9L cells bearing Fischer 344 rat bone at 15 to 30 uCi, iv after 30 mins; assay type: ADME, organism-based, Bone element; details: in vivo, 0.5 h; in short: as §2
[24] = test system: Blood; test: Biodistribution in 9L cells bearing Fischer 344 rat blood at 15 to 30 uCi, iv after 120 mins; assay type: ADME, organism-based; details: in vivo, 2 h; in short: as §2
[25] = test system: Nucleic Acid; test: Ratio of drug level in tumor to brain in 9L cells bearing Fischer 344 rat at 15 to 30 uCi, iv after 120 mins; assay type: ADME, organism-based; details: in vivo, 2 h; in short: as §3
[26] = test system: Lung; test: Biodistribution in 9L cells bearing Fischer 344 rat lung at 15 to 30 uCi, iv after 120 mins; assay type: ADME, organism-based; details: in vivo, 2 h; in short: as §2
[27] = test system: Nucleic Acid; test: Ratio of drug level in tumor to brain in 9L cells bearing Fischer 344 rat at 15 to 30 uCi, iv after 60 mins; assay type: ADME, organism-based; details: in vivo, 1 h; in short: as §3
[28] = test system: Testes; test: Biodistribution in 9L cells bearing Fischer 344 rat testes at 15 to 30 uCi, iv after 30 mins; assay type: ADME, organism-based, Testis; details: in vivo, 0.5 h; in short: as §2
[29] = test system: Pancreas; test: Biodistribution in 9L cells bearing Fischer 344 rat pancreas at 15 to 30 uCi, iv after 120 mins; assay type: ADME, organism-based; details: in vivo, 2 h; in short: as §2
[30] = test system: Pancreas; test: Biodistribution in 9L cells bearing Fischer 344 rat pancreas at 15 to 30 uCi, iv after 30 mins; assay type: ADME, organism-based; details: in vivo, 0.5 h; in short: as §2
[31] = test system: Blood; test: Biodistribution in 9L cells bearing Fischer 344 rat blood at 15 to 30 uCi, iv after 30 mins; assay type: ADME, organism-based; details: in vivo, 0.5 h; in short: as §2
[32] = test system: Spleen; test: Biodistribution in 9L cells bearing Fischer 344 rat spleen at 15 to 30 uCi, iv after 30 mins; assay type: ADME, organism-based; details: in vivo, 0.5 h; in short: as §2
[33] = test system: Pancreas; test: Biodistribution in 9L cells bearing Fischer 344 rat pancreas at 15 to 30 uCi, iv after 60 mins; assay type: ADME, organism-based; details: in vivo, 1 h; in short: as §2
[34] = test system: Spleen; test: Biodistribution in 9L cells bearing Fischer 344 rat spleen at 15 to 30 uCi, iv after 120 mins; assay type: ADME, organism-based; details: in vivo, 2 h; in short: as §2
[35] = test system: Testes; test: Biodistribution in 9L cells bearing Fischer 344 rat testes at 15 to 30 uCi, iv after 120 mins; assay type: ADME, organism-based, Testis; details: in vivo, 2 h; in short: as §2
[36] = test system: Heart; test: Biodistribution in 9L cells bearing Fischer 344 rat heart at 15 to 30 uCi, iv after 120 mins; assay type: ADME, organism-based; details: in vivo, 2 h; in short: as §2
[37] = test system: Muscle tissue; test: Biodistribution in 9L cells bearing Fischer 344 rat muscle at 15 to 30 uCi, iv after 60 mins; assay type: ADME, organism-based; details: in vivo, 1 h; in short: as §2
[38] = test system: Bone; test: Biodistribution in 9L cells bearing Fischer 344 rat bone at 15 to 30 uCi, iv after 120 mins; assay type: ADME, organism-based, Bone element; details: in vivo, 2 h; in short: as §2
[39] = test system: Brain; test: Biodistribution in 9L cells bearing Fischer 344 rat brain at 15 to 30 uCi, iv after 60 mins; assay type: ADME, organism-based; details: in vivo, 1 h; in short: as §2
[40] = test system: Liver; test: Biodistribution in 9L cells bearing Fischer 344 rat liver at 15 to 30 uCi, iv after 120 mins; assay type: ADME, organism-based; details: in vivo, 2 h; in short: as §2
[41] = test system: Heart; test: Biodistribution in 9L cells bearing Fischer 344 rat heart at 15 to 30 uCi, iv after 30 mins; assay type: ADME, organism-based; details: in vivo, 0.5 h; in short: as §2
[42] = test system: Testes; test: Biodistribution in 9L cells bearing Fischer 344 rat testes at 15 to 30 uCi, iv after 60 mins; assay type: ADME, organism-based, Testis; details: in vivo, 1 h; in short: as §2
[43] = test system: Rattus norvegicus; test: Biodistribution in 9L cells bearing Fischer 344 rat tumor at 15 to 30 uCi, iv after 30 mins; assay type: ADME, organism-based, Neoplasm; details: in vivo, 0.5 h; in short: as §2
[44] = test system: Liver; test: Biodistribution in 9L cells bearing Fischer 344 rat liver at 15 to 30 uCi, iv after 30 mins; assay type: ADME, organism-based; details: in vivo, 0.5 h; in short: as §2

C[C@](N)(/C=C/[123I])C(=O)O
Activity [1]: 85% | Drug uptake [2]: 24 % ID/g | Drug uptake [3]: 0.24 %ID/organ | Drug uptake [4]: 1.35 % ID/g | Drug uptake [5]: 1.62 % ID/g | Drug uptake [6]: 18.4 % ID/g | Drug uptake [7]: 1.4 % ID/g | Drug uptake [8]: 0.096 % ID/g | Drug uptake [9]: 6.81 % ID/g | Drug uptake [10]: 0.16 %ID/organ | Drug uptake [11]: 6.84 % ID/g | Drug uptake [12]: 1.26 % ID/g | Ratio [13]: 81 | Drug uptake [14]: 1.24 % ID/g | Drug uptake [15]: 0.74 % ID/g | Drug uptake [16]: 0.18 %ID/organ | Drug uptake [17]: 22.9 % ID/g | Drug uptake [18]: 0.35 %ID | Drug uptake [19]: 1.22 % ID/g | Drug uptake [20]: 1.73 % ID/g | Drug uptake [21]: 1.41 % ID/g | Drug uptake [22]: 0.058 % ID/g | Drug uptake [23]: 0.51 % ID/g | Drug uptake [24]: 1.03 % ID/g | Ratio [25]: 71 | Drug uptake [26]: 0.98 % ID/g | Ratio [27]: 75 | Drug uptake [28]: 0.49 % ID/g | Drug uptake [29]: 7.7 % ID/g | Drug uptake [30]: 11.9 % ID/g | Drug uptake [31]: 1.33 % ID/g | Drug uptake [32]: 1.54 % ID/g | Drug uptake [33]: 10.7 % ID/g | Drug uptake [34]: 1.08 % ID/g | Drug uptake [35]: 0.64 % ID/g | Drug uptake [36]: 1.2 % ID/g | Drug uptake [37]: 1.7 % ID/g | Drug uptake [38]: 0.64 % ID/g | Drug uptake [39]: 0.091 % ID/g | Drug uptake [40]: 1.27 % ID/g | Drug uptake [41]: 1.31 % ID/g | Drug uptake [42]: 0.58 % ID/g | Drug uptake [43]: 4.7 % ID/g | Drug uptake [44]: 1.62 % ID/g
